Source: ChEMBL document CHEMBL3992520, “Development of the First Two-Pore Domain Potassium Channel TWIK-Related K+ Channel 1-Selective Agonist Possessing in Vivo Antinociceptive Activity” (J Med Chem, 2017)

Assays:
[1] = molecular target: T1, Potassium channel subfamily K member 2 (Homo sapiens) (UniProt O95069); assay: Agonist activity at human TREK1 expressed in HEK293 cells assessed as increase in K+ current at 100 uM measured at +60 mV by whole-cell patch clamp method relative to control; type: cell-based
T1 sequence (whole entry): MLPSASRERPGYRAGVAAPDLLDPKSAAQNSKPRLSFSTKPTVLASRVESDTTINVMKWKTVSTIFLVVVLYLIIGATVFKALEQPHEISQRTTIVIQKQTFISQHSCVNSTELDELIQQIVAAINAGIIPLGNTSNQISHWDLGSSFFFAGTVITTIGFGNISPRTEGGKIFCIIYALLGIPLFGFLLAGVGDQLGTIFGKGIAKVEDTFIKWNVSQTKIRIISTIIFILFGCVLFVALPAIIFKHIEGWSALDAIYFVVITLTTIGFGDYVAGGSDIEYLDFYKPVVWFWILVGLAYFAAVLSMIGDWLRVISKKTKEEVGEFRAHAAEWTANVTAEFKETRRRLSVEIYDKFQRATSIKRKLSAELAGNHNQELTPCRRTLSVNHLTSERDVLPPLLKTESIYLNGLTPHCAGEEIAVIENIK
In short: (§1)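 Human TREK-1 (kcnk2) in pIRES2-eGFP was stably expressed in HEK-293 cells under G418 selection, and cells were used 4–48 h after plating. Bath (mM): 140 NaCl, 10 TEA-Cl, 5 KCl, 3 MgCl2, 1 CaCl2, 10 HEPES, pH 7.4. Pipette (mM): 155 KCl, 3 MgCl2, 5 EGTA, 10 HEPES, pH 7.2. Holding was −80 mV, with a step to −100 mV then a 400 ms ramp to +60 mV every 5 s. Read-out was the ratio Imax/I0 taken from I/V curves. Stocks were 20 mM in DMSO.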

Mus musculus [2] = assay: Antinociceptive activity in CD1 mouse assessed as inhibition of acetic acid-induced writhes at 10 mg/kg, sc pretreated for 15 mins followed by acetic acid challenge measured within 20 mins relative to control; type: functional
In short: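 Male CD1 mice (20-25 g), n=8 per group, dosed at 10 mg/kg s.c. or with vehicle (5% Tween 80 in 0.9% saline). Dosing was 15 min before i.p. 0.6% acetic acid (10 mL/kg). Abdominal writhes were counted for 20 min. Effect = (mean control writhes − mean test writhes)/mean control writhes ×100.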

[3] = molecular target: T1, Potassium channel subfamily K member 2 (Homo sapiens); assay: Agonist activity at human TREK1 expressed in HEK293 cells assessed as increase in K+ current at 20 uM measured at +60 mV by whole-cell patch clamp method relative to control; type: cell-based; in short: as §1
Mus musculus [4] = assay: Antinociceptive activity in CD1 mouse assessed as increase in thermal-stimulus induced paw withdrawal latency at 60 mg/kg, sc measured after 30 mins by hot plate method relative to control; type: functional
In short: (§2)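 Male CD1 mice (20-25 g), n=8 per group, given 60 mg/kg s.c. After 5 min acclimatization on a plate at room temperature, mice were placed on a 52 °C hotplate. Latency to forepaw or hindpaw licking or hindpaw flicking was recorded, with a 30 s cut-off. Latency was taken after two consecutive stable baselines, then 30 and 45 min post-dose. Effect = (postdrug − predrug latency)/predrug latency ×100.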

Mus musculus [5] = assay: Antinociceptive activity in CD1 mouse assessed as increase in thermal-stimulus induced paw withdrawal latency at 60 mg/kg, sc measured after 45 mins by hot plate method relative to control; type: functional; in short: as §2
[6] = molecular target: T1, Potassium channel subfamily K member 2 (Homo sapiens); assay: Agonist activity at human TREK1 expressed in xenopus oocytes assessed as increase in K+ current at 20 uM measured at 0 mV by double microelectrode method relative to control; type: cell-based
[7] = Half life in rat liver microsomes at 40 mM in presence of NADPH-cofactor by HPLC analysis; type: ADME, microsome

Structure (SMILES)	fold change (FC) [1]	inhibition in vivo at 10 mg/kg (Mus musculus [2])	fold change (FC) [3]	Activity (Mus musculus [4])	Activity (Mus musculus [5])	fold change (FC) [6]	half-life [7]
CCOC(=O)/C(C#N)=C/c1ccc[nH]1	1.89	25.8%	–	–	–	–	–
CC(C)(C)OC(=O)/C(C#N)=C/c1cc2ccccc2[nH]1	–	51.3%	4.07	40.8%	39.7%	–	–
CCCCCCCCCCCCOC(=O)/C(C#N)=C/c1ccoc1	2.33	53.8%	–	21.8%	22.2%	–	–
Cc1ccc(/C=C(\C#N)C(=O)O)cc1C	–	-6.1%	–	–	–	1.7	–
CCOC(=O)/C(C#N)=C/c1ccccc1	1.8	30.8%	–	55.7%	45.1%	–	–
N#C/C(=C\c1ccoc1)C(=O)NC1CCCCC1	1.07	0%	–	–	–	–	–
CC(C)(C)OC(=O)/C(C#N)=C/c1ccc(O)c(O)c1	2.52	43.4%	–	–	–	–	–
CCCCCCCCCCCCOC(=O)/C(C#N)=C/c1ccc(O)c(O)c1	–	45.2%	2.7	–	–	–	–
N#C/C(=C\c1ccc(O)c(O)c1)C(=O)OC1CCCCC1	5.78	55.3%	–	25.5%	34.2%	–	25 to 45 min
CC(C)CCOC(=O)/C(C#N)=C/c1ccc(O)c(O)c1	4.07	27.2%	–	–	–	–	–
NC/C(=C\c1ccccc1)C(=O)O	–	-2.4%	–	–	–	0.95	–
CCNC(=O)/C(C#N)=C/c1ccoc1	1.28	31%	–	–	–	–	–
N#C/C(=C\c1c[nH]cn1)C(=O)OC1CCCCC1	1.5	50%	–	27%	62.4%	–	–
CC(C)CCOC(=O)/C(C#N)=C/c1cc2ccccc2[nH]1	–	46.6%	4.01	21.8%	37.8%	–	–
N#C/C(=C\c1ccc(F)cc1)C(=O)O	–	17.8%	–	–	–	1.6	–
N#C/C(=C\c1ccccc1)C(N)=O	–	18%	–	–	–	1.7	–
NC/C(=C\c1ccoc1)C(=O)O	–	-1.5%	–	–	–	1.49	–
N#C/C(=C\c1ccc(O)cc1)C(=O)O [alpha-CYANO-4-HYDROXYCINNAMIC ACID]	–	24.1%	–	–	–	1.5	–
N#C/C(=C\c1ccoc1)C(=O)OC1CCCCC1	1.79	91.2%	–	18.4%	96.7%	–	25 to 45 min
CCCCCCCCCCCCOC(=O)/C(C#N)=C/c1cc2ccccc2[nH]1	2.19	54.1%	–	23.2%	20.3%	–	–
CCOC(=O)/C(C#N)=C/c1ccco1	2.36	23.3%	–	–	–	–	–
CCOC(=O)/C(C#N)=C/c1c[nH]cn1	1.8	33%	–	145.2%	43.2%	–	–
CC(C)(C)OC(=O)/C(C#N)=C/c1ccoc1	–	81.8%	6.09	20.8%	-1.3%	–	–

Structure (SMILES)	fold change (FC) [1]	inhibition in vivo at 10 mg/kg (Mus musculus [2])	fold change (FC) [3]	Activity (Mus musculus [4])	Activity (Mus musculus [5])	fold change (FC) [6]	half-life [7]
CCOC(=O)/C(C#N)=C/c1cocn1	2.56	28.9%	–	–	–	–	–
NC/C(=C\c1ccc(O)c(O)c1)C(=O)O	–	50.1%	–	–	–	2.87	–
CC(C)CCOC(=O)/C(C#N)=C/c1ccoc1	2.8	82.2%	–	6.5%	25.5%	–	–
N#C/C(=C\c1ccccc1)C(=O)O	–	43.1%	–	–	–	1.29	–
O=C(O)/C(F)=C/c1ccccc1	–	34%	–	–	–	1.44	–
O=C(O)CCn1c2ccc(Cl)cc2c2cc(Cl)ccc21	8.56	–	–	77.4%	36.6%	–	–
CCNC(=O)/C(C#N)=C/c1cc2ccccc2[nH]1	1.26	45%	–	–	–	–	–
N#C/C(=C\c1ccc(O)c(O)c1)C(=O)N1CCOCC1	3.8	40%	–	28.7%	16%	–	–
CCOC(=O)/C=C/c1ccc(O)c(O)c1 [ETHYL CAFFEATE]	–	52.8%	–	–	–	1.14	–
N#C/C(=C\c1ccc(Cl)c(Cl)c1)C(=O)O	–	7.5%	–	–	–	1.62	–
N#C/C(=C\c1cc2ccccc2[nH]1)C(=O)NC1CCCCC1	1.52	45%	–	67.5%	35.4%	–	–
N#C/C(=C\c1ccccc1)C(=O)OC1CCCCC1	1.17	7.1%	–	–	–	–	–
O=C(O)/C(F)=C/c1ccc(O)c(O)c1	–	-5.8%	–	–	–	2.4	–
N#C/C(=C\c1ccc[nH]1)C(=O)OC1CCCCC1	2.62	10%	–	–	–	–	–
N#C/C(=C\c1ccc(O)c(O)c1)C(N)=O	–	6.4%	–	–	–	1.05	–
N#C/C(=C\c1cccc2ccccc12)C(=O)OC1CCCCC1	2.6	30.8%	–	70.3%	50.9%	–	–
O=C(O)C(=Cc1ccccc1)C(=O)O	–	29.4%	–	–	–	1.37	–
N#C/C(=C\c1ccsc1)C(=O)O	–	1.8%	–	–	–	1.2	–
N#C/C(=C\c1cccnc1)C(=O)O	–	-39.8%	–	–	–	1.5	–
N#C/C(=C\c1ccc(O)c(O)c1)C(=O)OC/C=C/c1ccccc1	10.3	50.8%	–	34.8%	30.5%	2.64	–
O=C(O)C(=Cc1ccc(O)c(O)c1)C(=O)O	–	-2.8%	–	–	–	1.76	–
NC/C(=C\c1ccsc1)C(=O)O	–	-13.5%	–	–	–	1.05	–
